Reference: ChEMBL document CHEMBL3272038, “Synthesis and central nervous system depressant activity of some bicyclic amides” (J Med Chem, 1976)
Active and inactive are the calls of the source. The rule behind the calls is not given here.

What was measured:
[1] = Acute toxicity in ip dosed Royal Hart Wistar rat; type: organism-based; settings: in vivo
In short: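 Paired male Royal Hart Wistar rats (136–160 g) were housed in wire cages and dosed ip. LD50 was read 2 hr after administration, using four rats per substance, and estimated by probit analysis.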

Mus musculus [2] = species on record: Mus musculus; assay: Anticonvulsant activity in mouse assessed as protection against maximal electroshock-induced seizures; type: functional
In short: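 Maximal electroshock seizure test in mice, run by an earlier published method. Compounds were given ip at ten animals per dose, and ED50 is expressed in mg/kg ip.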

Mus musculus [3] = species on record: Mus musculus; assay: Anticonvulsant activity in mouse assessed as protection against N-sulfamoylhexahydroazepine-induced convulsions; type: functional
In short: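 N-sulfamoylhexahydroazepine convulsion test in mice, run by an earlier published method. Compounds were given ip at ten animals per dose, and ED50 is expressed in mg/kg ip.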

Mus musculus [4] = assay: Central nervous depressant activity in ip dosed mouse assessed as induction of ataxia; type: functional; settings: Central nervous system
In short: (§1)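 Behavioral scoring in mice used a modified Irwin observational method. Compounds were given ip at ten animals per dose. Ataxia and loss of righting reflex were recorded, and ED50 values are in mg/kg ip.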

Mus musculus [5] = assay: Central nervous depressant activity in ip dosed mouse assessed as loss of righting reflex; type: functional; settings: Central nervous system; in short: as §1
Mus musculus [6] = assay: Reinduction of anesthesia-induced loss of righting in dosed mouse administered compound following recovery from hexobarbital anesthesia; type: functional
In short: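 Mice were anesthetized with hexobarbital (70 mg/kg iv). Compound was given ip immediately on recovery, and reinduction of loss of righting was timed from that point. The method was modified from earlier work, and RD50 is expressed in mg/kg ip.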

Mus musculus [7] = assay: Anticonvulsant activity in mouse assessed as protection against maximal electroshock-induced seizures at 200 mg/kg, ip; type: functional, organism-based; design: dose 200 mg/kg
Mus musculus [8] = assay: Anticonvulsant activity in mouse assessed as protection against N-sulfamoylhexahydroazepine-induced convulsions at 200 mg/kg, ip; type: functional, organism-based; design: dose 200 mg/kg
Mus musculus [9] = assay: Anticonvulsant activity in mouse assessed as protection against N-sulfamoylhexahydroazepine-induced convulsions at 400 mg/kg, ip; type: functional, organism-based; design: dose 400 mg/kg
Mus musculus [10] = assay: Anticonvulsant activity in mouse assessed as protection against maximal electroshock-induced seizures at 100 mg/kg, ip; type: functional, organism-based; design: dose 100 mg/kg

With O=C1CCCC2(c3ccccc3)OCCCN12 (stereo not drawn) the LD50 [1] was 500 mg/kg, the ED50 (Mus musculus [2]) was under 150 mg/kg and the ED50 (Mus musculus [3]) was 122 mg/kg. For the same compound, the ED50 (Mus musculus [4]) was under 50 mg/kg, the ED50 (Mus musculus [5]) was 150 mg/kg and the RD50 (Mus musculus [6]) was 75 mg/kg.

For COc1ccc(C(=O)CCC(=O)NCCCO)cc1, the LD50 [1] was 800 mg/kg, the ED50 (Mus musculus [2]) was over 600 mg/kg and the ED50 (Mus musculus [3]) was over 600 mg/kg. It also gave an ED50 (Mus musculus [4]) of 150 mg/kg, an ED50 (Mus musculus [5]) of 800 mg/kg and an RD50 (Mus musculus [6]) of under 600 mg/kg.

For O=C(CCC(=O)c1cccs1)NCCCO, the LD50 [1] was 475 mg/kg, the ED50 (Mus musculus [2]) was over 300 mg/kg and the ED50 (Mus musculus [3]) was over 300 mg/kg. The ED50 (Mus musculus [4]) was 300 mg/kg, the ED50 (Mus musculus [5]) was 300 mg/kg and the RD50 (Mus musculus [6]) was over 300 mg/kg.

Compound O=C(CCC(=O)c1ccc(Cl)cc1)NCCCO has an LD50 [1] of 633 mg/kg, an ED50 (Mus musculus [2]) of over 300 mg/kg and an ED50 (Mus musculus [3]) of over 300 mg/kg. It also gave an ED50 (Mus musculus [4]) of 300 mg/kg, an ED50 (Mus musculus [5]) of 325 mg/kg and an RD50 (Mus musculus [6]) of under 300 mg/kg.

For O=C1CCC2(c3cccs3)OCCCN12 (stereo not drawn), the LD50 [1] was 467 mg/kg, the ED50 (Mus musculus [2]) was 112 mg/kg and the ED50 (Mus musculus [3]) was over 75 mg/kg. It also gave an ED50 (Mus musculus [4]) of over 75 mg/kg, an ED50 (Mus musculus [5]) of over 75 mg/kg and an RD50 (Mus musculus [6]) of 46.5 mg/kg.

In the case of Cc1ccc(C(=O)CCC(=O)NCCCO)cc1, the LD50 [1] is reported as 750 mg/kg, the ED50 (Mus musculus [2]) is reported as over 300 mg/kg and the ED50 (Mus musculus [3]) is reported as over 300 mg/kg. For the same compound, the ED50 (Mus musculus [4]) was 300 mg/kg, the ED50 (Mus musculus [5]) was 700 mg/kg and the RD50 (Mus musculus [6]) was under 300 mg/kg.

With O=C1CCC2(c3ccccc3)OCCN12 (stereo not drawn) the Activity (Mus musculus [7]) was “inactive”, the LD50 [1] was 300 mg/kg and the ED50 (Mus musculus [4]) was under 50 mg/kg. The ED50 (Mus musculus [5]) was 150 mg/kg, the RD50 (Mus musculus [6]) was 37.5 mg/kg and the Activity (Mus musculus [8]) was “inactive”.

Work on O=C1CCC2(c3ccccc3)OCCCN12 (stereo not drawn) yielded an LD50 [1] of 500 mg/kg, an ED50 (Mus musculus [2]) of 92 mg/kg and an ED50 (Mus musculus [3]) of 169 mg/kg. For the same compound, the ED50 (Mus musculus [4]) was 37.5 mg/kg, the ED50 (Mus musculus [5]) was 150 mg/kg and the RD50 (Mus musculus [6]) was 34 mg/kg.

O=C1CCC2(c3ccc(Cl)cc3)OCCCN12 (stereo not drawn) gave an LD50 [1] of 675 mg/kg, an ED50 (Mus musculus [2]) of 58 mg/kg and an ED50 (Mus musculus [3]) of 91.7 mg/kg. It also gave an ED50 (Mus musculus [4]) of 75 mg/kg, an ED50 (Mus musculus [5]) of 81.2 mg/kg and an RD50 (Mus musculus [6]) of over 100 mg/kg.

For O=C(CCC(=O)c1ccc(F)cc1)NCCCO, the LD50 [1] was over 800 mg/kg, the ED50 (Mus musculus [2]) was over 400 mg/kg and the ED50 (Mus musculus [3]) was over 400 mg/kg. The ED50 (Mus musculus [4]) was 300 mg/kg, the ED50 (Mus musculus [5]) was 500 mg/kg and the RD50 (Mus musculus [6]) was over 400 mg/kg.

COc1ccc(C23CCC(=O)N2CCCO3)cc1 (stereo not drawn) showed an ED50 (Mus musculus [2]) of 93.8 mg/kg, an ED50 (Mus musculus [3]) of 138 mg/kg and an ED50 (Mus musculus [4]) of under 150 mg/kg. It also gave an ED50 (Mus musculus [5]) of under 150 mg/kg and an RD50 (Mus musculus [6]) of under 150 mg/kg.

Compound CCC1(c2ccccc2)CCC(=O)NC1=O (stereo not drawn) [GLUTETHIMIDE] has an LD50 [1] of 350 mg/kg, an ED50 (Mus musculus [2]) of 24.7 mg/kg and an ED50 (Mus musculus [4]) of 100 mg/kg. The ED50 (Mus musculus [5]) was 229 mg/kg, the RD50 (Mus musculus [6]) was 112.5 mg/kg and the Activity (Mus musculus [9]) was “inactive”.

With O=C(CCC(=O)c1ccc(Cl)c(Cl)c1)NCCCO the LD50 [1] was 500 mg/kg, the ED50 (Mus musculus [2]) was 450 mg/kg and the ED50 (Mus musculus [3]) was over 600 mg/kg. The ED50 (Mus musculus [4]) was 300 mg/kg, the ED50 (Mus musculus [5]) was 500 mg/kg and the RD50 (Mus musculus [6]) was over 300 mg/kg.

Work on Cc1ccc(C(=O)CCC(=O)NCCCO)c(C)c1 yielded an LD50 [1] of 633 mg/kg, an ED50 (Mus musculus [2]) of over 150 mg/kg and an ED50 (Mus musculus [3]) of over 150 mg/kg. The ED50 (Mus musculus [4]) was 150 mg/kg, the ED50 (Mus musculus [5]) was 150 mg/kg and the RD50 (Mus musculus [6]) was under 150 mg/kg.

Compound O=C1CCC2(c3ccc(F)cc3)OCCCN12 (stereo not drawn) has an LD50 [1] of 600 mg/kg, an ED50 (Mus musculus [2]) of 68.7 mg/kg and an ED50 (Mus musculus [3]) of 50 mg/kg. It also gave an ED50 (Mus musculus [4]) of 75 mg/kg, an ED50 (Mus musculus [5]) of 100 mg/kg and an RD50 (Mus musculus [6]) of 66 mg/kg.

For O=C1CCC2(c3ccc(Cl)c(Cl)c3)OCCCN12 (stereo not drawn), the LD50 [1] was 550 mg/kg, the ED50 (Mus musculus [2]) was 112 mg/kg and the ED50 (Mus musculus [3]) was under 75 mg/kg. It also gave an ED50 (Mus musculus [4]) of under 150 mg/kg, an ED50 (Mus musculus [5]) of under 150 mg/kg and an RD50 (Mus musculus [6]) of over 150 mg/kg.

Compound O=C1CCCC2(c3ccccc3)OCCN12 (stereo not drawn) has an ED50 (Mus musculus [2]) of 158 mg/kg, an ED50 (Mus musculus [3]) of 150 mg/kg and an ED50 (Mus musculus [4]) of under 150 mg/kg. It also gave an ED50 (Mus musculus [5]) of over 150 mg/kg and an RD50 (Mus musculus [6]) of 69 mg/kg.

CCC1(c2ccccc2)C(=O)N=C([O-])NC1=O.[Na+] (stereo not drawn) [PHENOBARBITAL SODIUM] showed an LD50 [1] of 225 mg/kg, an ED50 (Mus musculus [2]) of 15.4 mg/kg and an ED50 (Mus musculus [3]) of 8 mg/kg. It also gave an ED50 (Mus musculus [4]) of 62.5 mg/kg, an ED50 (Mus musculus [5]) of 83 mg/kg and an RD50 (Mus musculus [6]) of 65.6 mg/kg.

With Cc1ccc(C23CCC(=O)N2CCCO3)cc1 (stereo not drawn) the Activity (Mus musculus [10]) was “inactive”, the LD50 [1] was 675 mg/kg and the ED50 (Mus musculus [4]) was under 50 mg/kg. For the same compound, the ED50 (Mus musculus [5]) was 160 mg/kg, the RD50 (Mus musculus [6]) was over 100 mg/kg and the Activity (Mus musculus [8]) was “inactive”.

For Cc1ccc(C23CCC(=O)N2CCCO3)c(C)c1 (stereo not drawn), the LD50 [1] was 600 mg/kg, the ED50 (Mus musculus [2]) was over 150 mg/kg and the ED50 (Mus musculus [3]) was under 150 mg/kg. It also gave an ED50 (Mus musculus [4]) of under 50 mg/kg, an ED50 (Mus musculus [5]) of 150 mg/kg and an RD50 (Mus musculus [6]) of under 150 mg/kg.
